Test results reported in ChEMBL document CHEMBL1255190, “The selected flavonol glycoside derived from Sophorae Flos improves glucose uptake and inhibits adipocyte differentiation via activation AMPK in 3T3-L1 cells” (Bioorg Med Chem Lett, 2010).
The source made the active and inactive calls. The rule behind the calls is not given here.

Key:
Type in all cases: cell-based
[1] = biological target: 5'-AMP-activated protein kinase catalytic subunit alpha-2 (Mus musculus) (UniProt Q8BRK8); test: Induction of AMPK phosphorylation in mouse 3T3L1 cells at 10 uM by Western blotting; settings: 3T3-L1
Procedure, shortened: (§1)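 Mouse 3T3-L1 cells exposed to test compound at 10 uM. Phosphorylated AMPK and its downstream target ACC were detected by western blot. Experiments were run in triplicate, with data given as means ± S.D. Groups were compared by one-way ANOVA with the Newman-Keuls test, significance p < 0.05.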

[2] = biological target: 5'-AMP-activated protein kinase catalytic subunit alpha-2 (Mus musculus) (UniProt Q8BRK8); test: Induction of AMPK-mediated ACC phosphorylation in mouse 3T3L1 cells at 10 uM by Western blotting; settings: 3T3-L1; procedure, shortened: as §1
[3] = biological target: 5'-AMP-activated protein kinase catalytic subunit alpha-2 (Mus musculus) (UniProt Q8BRK8); test: Inhibition of AMPK-mediated adipocyte differentiation in mouse 3T3L1 cells; settings: 3T3-L1
Procedure, shortened: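 Compound (0, 5, 10 or 20 uM) co-applied with MDI differentiation medium on day 0 for 48 h. Differentiation ended at day 6 and lipid droplets were stained with Oil red O. Triplicate runs, means ± S.D.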

[4] = test system: 3T3-L1; test: Cytotoxicity against mouse 3T3L1 cells at 20 uM after 24 hrs; settings: 3t3-l1, 24 h
Procedure, shortened: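 3T3-L1 cells exposed to compounds at 5-100 uM for 24 h. Viability was assessed under Mosmann's conditions.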

[5] = biological target: 5'-AMP-activated protein kinase catalytic subunit alpha-2 (Mus musculus) (UniProt Q8BRK8); test: Inhibition of AMPK in mouse 3T3L1 cells assessed as inhibition of C/EBPalpha gene expression by RT-PCR; settings: 3T3-L1
Procedure, shortened: (§2)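 MDI-induced differentiating 3T3-L1 cells were given 0, 5, 10 or 20 uM. Per the legend, cells were treated for 6 h. RNA was extracted with Trizol and RT-PCR run with specific primers for the adipogenic markers. Triplicate runs; one-way ANOVA with Newman-Keuls test.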

[6] = biological target: 5'-AMP-activated protein kinase catalytic subunit alpha-2 (Mus musculus) (UniProt Q8BRK8); test: Inhibition of AMPK in mouse 3T3L1 cells assessed as inhibition of PPARgamma gene expression by RT-PCR; settings: 3T3-L1; procedure, shortened: as §2
[7] = biological target: 5'-AMP-activated protein kinase catalytic subunit alpha-2 (Mus musculus) (UniProt Q8BRK8); test: Inhibition of AMPK in mouse 3T3L1 cells assessed as inhibition of FAS gene expression by RT-PCR; settings: 3T3-L1; procedure, shortened: as §2
[8] = biological target: 5'-AMP-activated protein kinase catalytic subunit alpha-2 (Mus musculus) (UniProt Q8BRK8); test: Inhibition of AMPK-mediated glucose uptake in mouse 3T3L1 cells; settings: 3T3-L1
Procedure, shortened: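 Differentiated 3T3-L1 adipocytes incubated 1 h with 5, 10 or 20 uM, with 200 nM insulin as reference. 2-Deoxy-D-[3H]-glucose uptake was then measured. For AMPK dependence, 10 uM was tested with or without compound C (10 uM). Triplicate runs, means ± S.D., p<0.05.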

[9] = biological target: 5'-AMP-activated protein kinase catalytic subunit alpha-2 (Mus musculus) (UniProt Q8BRK8); test: Inhibition of AMPK in mouse 3T3L1 cells assessed as inhibition of C/EBPalpha level by Western blotting; settings: 3T3-L1
Procedure, shortened: (§3)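 Western blot of lysates from 3T3-L1 cells undergoing MDI-induced differentiation. Cells received 0, 5, 10 or 20 uM from day 0. Probed for FAS, SREBP-1c, C/EBPa and PPARgamma. Triplicate runs; one-way ANOVA with Newman-Keuls test.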

[10] = biological target: 5'-AMP-activated protein kinase catalytic subunit alpha-2 (Mus musculus) (UniProt Q8BRK8); test: Inhibition of AMPK in mouse 3T3L1 cells assessed as inhibition of PPARgamma level by Western blotting; settings: 3T3-L1; procedure, shortened: as §3
[11] = biological target: 5'-AMP-activated protein kinase catalytic subunit alpha-2 (Mus musculus) (UniProt Q8BRK8); test: Inhibition of AMPK in mouse 3T3L1 cells assessed as inhibition of FAS level by Western blotting; settings: 3T3-L1; procedure, shortened: as §3
[12] = biological target: 5'-AMP-activated protein kinase catalytic subunit alpha-2 (Mus musculus) (UniProt Q8BRK8); test: Inhibition of AMPK in mouse 3T3L1 cells assessed as inhibition of SREBP1c level by Western blotting; settings: 3T3-L1; procedure, shortened: as §3

Sequence of 5'-AMP-activated protein kinase catalytic subunit alpha-2 (Mus musculus) (Q8BRK8 whole entry): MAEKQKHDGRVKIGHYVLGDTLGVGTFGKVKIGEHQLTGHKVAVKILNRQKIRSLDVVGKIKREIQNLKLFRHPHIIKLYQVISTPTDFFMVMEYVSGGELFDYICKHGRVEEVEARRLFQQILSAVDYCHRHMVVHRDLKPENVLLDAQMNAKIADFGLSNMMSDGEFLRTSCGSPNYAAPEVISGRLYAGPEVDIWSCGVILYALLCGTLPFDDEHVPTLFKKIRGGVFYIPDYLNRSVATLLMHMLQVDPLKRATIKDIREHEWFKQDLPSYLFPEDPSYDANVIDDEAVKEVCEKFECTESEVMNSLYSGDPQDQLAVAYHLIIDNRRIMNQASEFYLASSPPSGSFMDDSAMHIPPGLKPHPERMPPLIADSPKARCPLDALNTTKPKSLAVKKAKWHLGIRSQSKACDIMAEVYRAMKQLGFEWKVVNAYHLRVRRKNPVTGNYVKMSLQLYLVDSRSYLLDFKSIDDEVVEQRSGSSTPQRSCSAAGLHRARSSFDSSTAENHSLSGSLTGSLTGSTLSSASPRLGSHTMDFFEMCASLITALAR

## O=c1c(O)c(-c2ccc(O)c(O)c2)oc2cc(O)cc(O)c12 [QUERCETIN]
[1]
  Activity: Active
[2]
  Activity: Active
[3]
  Activity: Active
[4]
  Activity: Non-toxic

## O=c1c(O[C@@H]2O[C@H](CO)[C@@H](O)[C@H](O)[C@H]2O)c(-c2ccc(O)cc2)oc2cc(O)cc(O)c12 [ASTRAGALIN]
[3]
  Activity: Active
[4]
  Activity: Non-toxic

## COc1cc(-c2oc3cc(O)cc(O)c3c(=O)c2O[C@@H]2O[C@H](CO[C@@H]3O[C@@H](C)[C@H](O)[C@@H](O)[C@H]3O)[C@@H](O)[C@H](O)[C@H]2O)ccc1O [NARCISSIN]
[3]
  Activity: Active
[4]
  Activity: Non-toxic

## O=c1c(O)c(-c2ccc(O)cc2)oc2cc(O)cc(O)c12 [KAEMPFEROL]
[3]
  Activity: Active
[4]
  Activity: Non-toxic

## O=c1c(O[C@@H]2O[C@H](CO)[C@@H](O)[C@H](O)[C@H]2O)c(-c2ccc(O)c(O)c2)oc2cc(O)cc(O)c12 [ISOQUERCETIN]
[3]
  Activity: Active
[4]
  Activity: Non-toxic

## O=c1c(O)c(-c2ccc(O)c(O)c2)oc2cc(O)cc(O[C@@H]3O[C@H](CO)[C@@H](O)[C@H](O)[C@H]3O)c12
[3]
  Activity: Active
[4]
  Activity: Non-toxic

## C[C@@H]1O[C@@H](OC[C@H]2O[C@@H](Oc3c(-c4ccc(O)c(O)c4)oc4cc(O)cc(O)c4c3=O)[C@H](O)[C@@H](O)[C@@H]2O)[C@H](O)[C@H](O[C@@H]2O[C@H](CO)[C@@H](O)[C@H](O)[C@H]2O)[C@H]1O
[1]
  Activity: Active
[2]
  Activity: Active
[3]
  Activity: Active
[4]
  Activity: Non-toxic
[5]
  Activity: Active
[6]
  Activity: Active
[7]
  Activity: Active
[8]
  Activity: Active
[9]
  Activity: Dose-dependent effect
[10]
  Activity: Dose-dependent effect
[11]
  Activity: Dose-dependent effect
[12]
  Activity: Dose-dependent effect

## C[C@@H]1O[C@@H](OC[C@H]2O[C@@H](Oc3c(-c4ccc(O)c(O)c4)oc4cc(O)cc(O)c4c3=O)[C@H](O)[C@@H](O)[C@@H]2O)[C@H](O)[C@H](O[C@@H]2OC[C@@H](O)[C@H](O)[C@H]2O)[C@H]1O
[3]
  Activity: Active
[4]
  Activity: Non-toxic

## C[C@@H]1O[C@@H](OC[C@H]2O[C@@H](Oc3c(-c4ccc(O)c(O)c4)oc4cc(O)cc(O)c4c3=O)[C@H](O)[C@@H](O)[C@@H]2O)[C@H](O)[C@H](O)[C@H]1O [RUTIN]
[3]
  Activity: Active
[4]
  Activity: Non-toxic
